Assay [1] deals with T1, Muscarinic acetylcholine receptor M2 (Rattus norvegicus, UniProt P10980).
T1 sequence (P10980 whole entry): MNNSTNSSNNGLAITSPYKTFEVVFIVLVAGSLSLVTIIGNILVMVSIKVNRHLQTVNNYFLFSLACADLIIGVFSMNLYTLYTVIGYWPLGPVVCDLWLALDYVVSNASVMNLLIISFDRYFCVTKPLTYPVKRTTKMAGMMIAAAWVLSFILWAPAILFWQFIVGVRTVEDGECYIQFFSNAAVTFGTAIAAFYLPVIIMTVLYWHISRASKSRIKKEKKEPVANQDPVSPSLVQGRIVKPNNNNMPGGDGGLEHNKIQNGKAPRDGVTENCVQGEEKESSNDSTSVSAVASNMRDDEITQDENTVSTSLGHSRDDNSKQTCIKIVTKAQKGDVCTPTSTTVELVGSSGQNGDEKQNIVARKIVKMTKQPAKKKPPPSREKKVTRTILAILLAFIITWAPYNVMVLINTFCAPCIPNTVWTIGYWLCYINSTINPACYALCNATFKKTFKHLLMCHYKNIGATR
In words: Displacement of [3H]NMS from muscarinic M2 receptor in Sprague-Dawley rat left atria after 60 mins. A digest of the protocol: (§1)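 Membranes from male SD rat (220–250 g) left atria (M2) or submandibulary glands (M3). Tissue homogenised in ice-cold 0.32 M sucrose/50 mM Tris pH 7.4, then spun at 1000g and 20000g, all steps at 4 °C. Membranes (0.1 mg protein) incubated 60 min at 37 °C with 0.4 nM [3H]NMS plus increasing test concentrations. Filtration read-out. IC50 converted to Ki by Cheng–Prusoff, mean SEM.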
A general note: Displacement assays read how much labelled ligand stays bound in the presence of the test substance.

The target of assay [2] is Muscarinic acetylcholine receptor M3 (Rattus norvegicus, UniProt P08483). The assay can be described thus: Displacement of [3H]NMS from muscarinic M3 receptor in Sprague-Dawley rat submandibulary gland after 60 mins. A digest of the protocol: as §1
In a further assay the target is T2, Muscarinic receptor 2 (Cavia porcellus, UniProt Q8VH27).
T2 sequence (Q8VH27 whole entry): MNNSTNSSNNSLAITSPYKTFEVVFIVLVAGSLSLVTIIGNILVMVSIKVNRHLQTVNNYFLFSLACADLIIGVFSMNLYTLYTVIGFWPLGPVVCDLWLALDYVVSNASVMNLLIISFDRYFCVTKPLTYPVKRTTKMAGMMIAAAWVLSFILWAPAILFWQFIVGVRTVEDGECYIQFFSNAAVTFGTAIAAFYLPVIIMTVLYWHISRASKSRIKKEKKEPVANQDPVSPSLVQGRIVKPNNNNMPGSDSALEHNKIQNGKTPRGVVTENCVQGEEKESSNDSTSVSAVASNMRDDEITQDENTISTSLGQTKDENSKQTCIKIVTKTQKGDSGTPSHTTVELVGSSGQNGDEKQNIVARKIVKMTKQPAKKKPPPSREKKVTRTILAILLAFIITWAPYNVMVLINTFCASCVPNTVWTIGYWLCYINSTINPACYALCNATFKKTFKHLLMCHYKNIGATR
The assay can be described thus: Antagonist activity at muscarinic M2 receptor in guinea pig left atria assessed as inhibition of carbachol-induced […]. The note with it: read-out: pA2 (converted). Put shortly: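 Isolated left atria in Kreb's solution under 500 mg tension, stabilised 45 min, then electrically paced (2 Hz, 6 ms, 10 V square-wave submaximal pulses). Inotropic response recorded isometrically. Cumulative carbachol curves expressed as % of contraction before agonist. Antagonist tested at two or three concentrations. pA2 obtained by Schild analysis.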

In assay [3] the target is Muscarinic receptor M2 and M3 (Rattus norvegicus) (UniProt P08483+P10980). In words: Selectivity ratio of Ki for muscarinic M2 receptor in Sprague-Dawley rat left atria to Ki for muscarinic M3 receptor in Sprague-Dawley rat submandibulary gland.
For assay [4], the target named is Muscarinic acetylcholine receptor M3 (Cavia porcellus, UniProt Q8VH26). In words: Antagonist activity at muscarinic M3 receptor in guinea pig ilea assessed as inhibition of carbachol-induced contraction. The settings on record: read-out: pA2 (converted). Put shortly: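 Ileal strips (1.5 cm) in 10 ml baths of Kreb's solution under 1000 mg load, equilibrated 30 min with fluid changed every 15 min. Isotonic recording. Cumulative carbachol curve with roughly 3-fold steps, each added once the prior response was steady. Responses expressed as % of control maximum. Antagonist at three concentrations. pA2 by Schild analysis.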
Chain of Muscarinic acetylcholine receptor M3 (Cavia porcellus, UniProt Q8VH26) (Q8VH26 whole entry): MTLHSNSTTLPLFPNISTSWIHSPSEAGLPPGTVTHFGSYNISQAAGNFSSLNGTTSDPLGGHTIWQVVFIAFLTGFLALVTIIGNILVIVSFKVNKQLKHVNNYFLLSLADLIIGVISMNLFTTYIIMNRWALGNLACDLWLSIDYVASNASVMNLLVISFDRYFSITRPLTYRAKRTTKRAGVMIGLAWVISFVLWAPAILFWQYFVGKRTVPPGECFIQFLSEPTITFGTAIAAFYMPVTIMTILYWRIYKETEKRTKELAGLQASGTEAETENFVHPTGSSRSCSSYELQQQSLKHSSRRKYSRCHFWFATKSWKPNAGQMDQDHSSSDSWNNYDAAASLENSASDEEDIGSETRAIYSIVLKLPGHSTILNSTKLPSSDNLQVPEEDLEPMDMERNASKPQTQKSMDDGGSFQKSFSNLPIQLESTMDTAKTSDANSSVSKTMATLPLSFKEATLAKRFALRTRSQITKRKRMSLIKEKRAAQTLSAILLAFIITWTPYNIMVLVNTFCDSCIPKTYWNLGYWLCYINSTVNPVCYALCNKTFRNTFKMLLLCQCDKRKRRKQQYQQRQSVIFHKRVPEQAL

Chain of Muscarinic acetylcholine receptor M3 (Rattus norvegicus, UniProt P08483) (P08483 whole entry): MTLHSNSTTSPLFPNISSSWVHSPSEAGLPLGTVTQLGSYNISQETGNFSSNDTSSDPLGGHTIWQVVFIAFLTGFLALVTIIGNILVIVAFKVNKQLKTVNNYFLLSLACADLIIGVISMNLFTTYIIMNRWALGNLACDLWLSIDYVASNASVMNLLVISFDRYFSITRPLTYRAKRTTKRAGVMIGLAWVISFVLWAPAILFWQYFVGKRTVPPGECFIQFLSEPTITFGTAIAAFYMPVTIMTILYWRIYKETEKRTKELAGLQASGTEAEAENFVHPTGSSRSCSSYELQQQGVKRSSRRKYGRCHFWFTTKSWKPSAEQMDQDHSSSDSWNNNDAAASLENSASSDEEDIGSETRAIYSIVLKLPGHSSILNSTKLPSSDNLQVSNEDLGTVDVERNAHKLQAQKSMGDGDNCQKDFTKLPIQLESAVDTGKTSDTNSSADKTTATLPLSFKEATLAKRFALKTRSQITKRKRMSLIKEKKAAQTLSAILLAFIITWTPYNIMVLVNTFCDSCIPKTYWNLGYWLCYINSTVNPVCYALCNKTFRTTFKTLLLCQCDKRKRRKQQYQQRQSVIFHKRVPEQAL
Chain of Muscarinic receptor M2 and M3 (Rattus norvegicus) (P08483 whole entry, looked up, one chain of several): as the sequence (P08483 whole entry) above

For orientation: Ki means a measure of affinity in units of concentration, obtained from inhibition or displacement. A higher Ki goes with weaker binding. As to `CC(=O)O[C@H]1C[C@@H]2C[C@@H](OC(=O)c3ccccc3Cl)C[C@@H]1N2C`, the Ki in assay [1] is 8.8 µM; in assay [2], 1.4 µM. Further, the Kb at Muscarinic receptor 2 was 0.631 µM; in assay [4], 0.275 µM. In addition, in assay [3], the Ratio Ki was 6.3.

Turning to `CC(=O)O[C@H]1C[C@@H]2C[C@@H](OC(=O)c3ccccc3[N+](=O)[O-])C[C@@H]1N2C`, the Ki in assay [1] amounted to 9.8 µM; in assay [2], 3.7 µM. Besides, the values for the Kb (on Muscarinic receptor 2; in assay [4]) were 0.851 µM and 0.389 µM, respectively. Besides, the Ratio Ki in assay [3] worked out at 2.6.

Take `CC(=O)O[C@@H]1C[C@@H]2C[C@H](OC(=O)c3ccccc3Cl)C[C@@H]1N2C`: the values for the Ki in assay [1] and in assay [2] were 95 µM and 83 µM, respectively. Further, the Ratio Ki in assay [3] was 1.1.

Consider `CC(=O)O[C@@H]1C[C@@H]2C[C@H](OC(=O)c3ccccc3)C[C@@H]1N2C`, for which the Ki is 77 µM in assay [1] and 71 µM in assay [2]. The Ratio Ki in assay [3] came out at 1.1.

For the compound `CC(=O)O[C@@H]1C[C@@H]2C[C@H](OC(=O)Cc3ccccc3)C[C@@H]1N2C`, the values for the Ki in assay [1] and in assay [2] were 86 µM and 95 µM, respectively. For the same compound, the Ratio Ki in assay [3] was 0.9.

As to `CC(=O)O[C@H]1C[C@@H]2C[C@@H](OC(=O)c3ccccc3)C[C@@H]1N2C`, the figures for the Ki in assay [1] and in assay [2] were 10.7 µM and 2.7 µM, respectively. In addition, the Kb on Muscarinic receptor 2 was 1.32 µM; in assay [4] it was 0.309 µM. Also, the Ratio Ki in assay [3] turned out to be 4.

For the compound `CC(=O)O[C@H]1C[C@@H]2C[C@@H](OC(=O)Cc3ccccc3)C[C@@H]1N2C`, the Ki in assay [1] is 12 µM; in assay [2], 0.92 µM. Further, the Kb at Muscarinic receptor 2 was 1.1 µM; in assay [4] it was 0.123 µM. Also, the Ratio Ki in assay [3] amounted to 13.

For `CC(=O)O[C@@H]1C[C@@H]2C[C@H](OC(=O)c3ccccc3[N+](=O)[O-])C[C@@H]1N2C`, the Ki in assay [1] is 84 µM; in assay [2], 66 µM. Moreover, the Ratio Ki in assay [3] came to 1.3.

The record behind these values is ChEMBL document CHEMBL2321697, “The effect of absolute configuration on activity, subtype selectivity (M3/M2) of 3α-acyloxy-6β-acetoxyltropane derivatives as muscarinic M3 receptor antagonists” (Bioorg Med Chem, 2013).
